IDH1 mut inh: inhibitors of human IDH1 R132H. O75874. IDH1 R132H reductase, diaphorase/resazurin fluorescence, 60 min. inhibition, % at 10 µM. 0.18% of 70,000 active. AID 624101; in the data active means inhibition above about 34%;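 further: 0% = DMSO and 100% = no enzyme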
GASC1 inh: KDM4C (human) demethylase inhibition; Q9H3R0; GST-KDM4C 2-372, H3K9me3 peptide, LANCE TR-FRET; inhibition, % at 12.5 µM; 0.15% of 96,000 active; AID 720574;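 active means mean replicate inhibition above about 25%, with at least 55% of replicates also reaching it, limit read from the data, passing the limit was not always enough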
Target sequence (Q9H3R0 2-372 limits assumed): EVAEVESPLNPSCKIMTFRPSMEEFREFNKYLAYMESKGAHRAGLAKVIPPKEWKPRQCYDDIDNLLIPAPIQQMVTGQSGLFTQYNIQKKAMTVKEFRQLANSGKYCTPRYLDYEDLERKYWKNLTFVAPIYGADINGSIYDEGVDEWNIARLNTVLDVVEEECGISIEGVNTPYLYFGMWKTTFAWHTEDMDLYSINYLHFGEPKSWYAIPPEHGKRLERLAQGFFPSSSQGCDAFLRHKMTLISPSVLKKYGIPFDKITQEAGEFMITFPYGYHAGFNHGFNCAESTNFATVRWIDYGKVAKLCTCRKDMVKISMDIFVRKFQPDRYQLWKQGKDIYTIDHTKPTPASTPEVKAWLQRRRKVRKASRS
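System: N-terminal GST-fused human GASC-1 (KDM4C) fragment, residues 2-372 / Amount: 10 nM GST-KDM4C in enzyme reaction / Also added: H3K9me3 peptide with Fe(II)/2OG / Times: 30 min demethylation and 1 h detection at room temperature / Signal: LANCE TR-FRET / Read-out basis: Fall in 671/618 emission ratio as inhibition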
Active calls of the source: *; ? = inconclusive; . = not tested or not shown. Many of the other results were omitted from the sample, so hits are more common in it than they were.

SMILES	IDH1 mut inh	GASC1 inh
O=C(CN1CCOCC1)NCC[C@@H]1CC[C@H](NC(=O)Nc2ccc(F)cc2)[C@H](CO)O1	0	0
C[C@H]1CCCCO[C@@H](CN(C)S(=O)(=O)c2cccs2)[C@@H](C)CN([C@@H](C)CO)C(=O)c2cc(NC(=O)C3CCCCC3)ccc2O1	-1	-1
O=C(CN1CCOCC1)NCC[C@H]1CC[C@H](NC(=O)Nc2ccc(F)cc2)[C@H](CO)O1	73*	69*
C[C@@H]1CCCCO[C@@H](CN(C)S(=O)(=O)c2ccc(Cl)cc2)[C@H](C)CN([C@@H](C)CO)C(=O)c2cc(NC(=O)Nc3ccc(F)cc3)ccc2O1	.	12
CC(C)NC(=O)N(C)C[C@@H]1Oc2cc(-c3ccccc3F)ccc2S(=O)(=O)N([C@@H](C)CO)C[C@@H]1C	-1	-1
O=C(CN1CCOCC1)N[C@H]1CC[C@@H](CCNC(=O)Nc2cc(F)ccc2F)O[C@@H]1CO	0	2
CCCCC[C@H](O)CC(=O)CCc1ccc(O)c(OC)c1	-3	.
Cc1ccc(Nc2nc(N)nc(CN3CCN(C(c4ccccc4)c4ccccc4)CC3)n2)cc1	0	.
COc1ccc2c3c([nH]c2c1)[C@H](CO)N(C(=O)C1CC1)CC31CCN(C)CC1	.	2
O=C(C[C@H]1CC[C@H]2[C@@H](COC[C@H](O)CN2C(=O)c2ccc(F)cc2)O1)N1CCOCC1	.	1
COc1ccc(NC(=O)N(C)C[C@@H]2Oc3cc(-c4ccncc4)ccc3S(=O)(=O)N([C@@H](C)CO)C[C@@H]2C)cc1	-5	-1
C/C=C/c1ccc2c(c1)O[C@@H](CN(C)Cc1ccncc1)[C@@H](C)CN([C@@H](C)CO)S2(=O)=O	2	1
C[C@H](O)C#Cc1ccc2c(c1)O[C@H](CN(C)Cc1cncnc1)[C@@H](C)CN([C@@H](C)CO)S2(=O)=O	-2	7
COc1ccc2c3c([nH]c2c1)[C@H](CO)N(C(=O)c1cccnc1)CC31CN(Cc2cccnc2)C1	.	1
COC1CC(OC(O)C(O)C(O)C(O)C(O)CO)c2c(cc3cc(C)oc(=O)c3c2O)OC1=O (stereo not drawn)	0	.
CC(C)CC#Cc1ccc([C@H]2[C@@H](CO)N3CCCCN(S(=O)(=O)c4ccc(F)cc4)C[C@H]23)cc1	.	26*
C[C@@H]1CN([C@H](C)CO)S(=O)(=O)c2ccc(-c3cccc(F)c3)cc2O[C@@H]1CN(C)S(=O)(=O)c1ccc(F)cc1	.	0
C/C=C/c1ccc2c(c1)O[C@H](CN(C)Cc1ccncc1)[C@@H](C)CN([C@H](C)CO)S2(=O)=O	42*	1
COc1ccc(-c2ccc3c(c2)O[C@H](CN(C)C(=O)c2ccccc2F)[C@H](C)CN([C@H](C)CO)S3(=O)=O)cc1	?	45*
COc1ccc(CN(C)C[C@H]2Oc3ccc(NC(=O)C4CC4)cc3CC(=O)N([C@@H](C)CO)C[C@@H]2C)cc1	2	0
COCC(=O)Nc1ccc2c(c1)OC[C@H](C)N(CC1CC1)C[C@@H](C)[C@@H](OC)CN(C)C2=O	0	0
COC(CCc1ccc(O)c(O)c1)CC(=O)CCc1ccc(O)c(O)c1 (stereo not drawn)	52*	.
COc1ccc(-c2ccc3n(c2=O)C[C@@H]2[C@@H](CO)[C@H](C(=O)N(C)C)N(CC4CC4)[C@H]32)cc1	.	28*
Cc1noc(C)c1NC(=O)N(C)C[C@H]1Oc2cc(C#CCN(C)C)ccc2S(=O)(=O)N([C@H](C)CO)C[C@@H]1C	0	1
